Key:
Type in all cases: toxicity, cell-based
U2OS [1] = experiment: Multiplex assay against U2OS; conditions: human
In short: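 Values for tubulin, mitochondrial-mass and membrane-permeability phenotypes are per cents of cells with healthy nuclei. These cells were identified by CellPathfinder machine-learning gating of live cells that had been stained at seeding with Hoechst33342, BioTracker Green Microtubule Cytoskeleton Dye, MitoTracker Red and Annexin V Alexa Fluor 680 and imaged on a CQ1 microscope at 37°C and 5% CO2 after compound addition. The gating first set Hoechst high-intensity objects apart from normal cells, then split normal cells into healthy, pyknosed or fragmented nuclei, and pyknosed cells into mitotic or apoptotic.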

U2OS [2] = experiment: Incucyte cell viability with U2OS; conditions: human, 10 µM, compound concentration 10 uM; note: filed as whole numbers so only -1 and 0 and 1 occur
HEK-293T = experiment: Incucyte cell viability with HEK293T; conditions: human, 10 µM, compound concentration 10 uM; note: filed as whole numbers so only -1 and 0 and 1 occur
Fibroblast = experiment: Incucyte cell viability with human fibroblast; conditions: 10 µM, compound concentration 10 uM; note: filed as whole numbers so only -1 and 0 and 1 occur
[3] = 12 h, 1 µM, compound concentration 1 uM, replicate 1
[4] = 12 h, 1 µM, compound concentration 1 uM, replicate 2
[5] = 12 h, 10 µM, compound concentration 10 uM, replicate 1
[6] = 12 h, 10 µM, compound concentration 10 uM, replicate 2
[7] = 24 h, 1 µM, compound concentration 1 uM, replicate 1
[8] = 24 h, 1 µM, compound concentration 1 uM, replicate 2
[9] = 24 h, 10 µM, compound concentration 10 uM, replicate 1
[10] = 24 h, 10 µM, compound concentration 10 uM, replicate 2
[11] = 48 h, 1 µM, compound concentration 1 uM, replicate 1
[12] = 48 h, 1 µM, compound concentration 1 uM, replicate 2
[13] = 48 h, 10 µM, compound concentration 10 uM, replicate 1
[14] = 48 h, 10 µM, compound concentration 10 uM, replicate 2
[15] = 6 h, replicate number 1, timepoint 6 hours
[16] = 12 h, replicate number 1, timepoint 12 hours
[17] = 18 h, replicate number 1, timepoint 18 hours
[18] = 24 h, replicate number 1, timepoint 24 hours

Compound: CC(C)[C@H](CO)Nc1nc(Nc2cccc(Cl)c2)c2ncn(C(C)C)c2n1 [PURVALANOLA]
- Population Apoptotic (%) (U2OS [1]; [3]): 58%
- Population Fragmented Nuclei (%) (U2OS [1]; [3]): 13%
- Population Healthy Nuclei (%) (U2OS [1]; [3]): 76%
- Population Hoechst High Intensity Objects (%) (U2OS [1]; [3]): 12%
- Population Membrane Permeable-Phenotype (%) (U2OS [1]; [3]): 1%
- Population Mitochondria Different-Phenotype (%) (U2OS [1]; [3]): 15%
- Population Mitotic Cells (%) (U2OS [1]; [3]): 41%
- Population Normal (%) (U2OS [1]; [3]): 87%
- Population Pyknosed Nuclei (%) (U2OS [1]; [3]): 10%
- Population Tubulin-Different-Phenotype (%) (U2OS [1]; [3]): 12%
- Total Cell Count (U2OS [1]; [3]): 212
- Population Apoptotic (%) (U2OS [1]; [4]): 50%
- Population Fragmented Nuclei (%) (U2OS [1]; [4]): 8%
- Population Healthy Nuclei (%) (U2OS [1]; [4]): 88%
- Population Hoechst High Intensity Objects (%) (U2OS [1]; [4]): 10%
- Population Membrane Permeable-Phenotype (%) (U2OS [1]; [4]): 7%
- Population Mitochondria Different-Phenotype (%) (U2OS [1]; [4]): 21%
- Population Mitotic Cells (%) (U2OS [1]; [4]): 50%
- Population Normal (%) (U2OS [1]; [4]): 89%
- Population Pyknosed Nuclei (%) (U2OS [1]; [4]): 3%
- Population Tubulin-Different-Phenotype (%) (U2OS [1]; [4]): 15%
- Total Cell Count (U2OS [1]; [4]): 111
- Population Apoptotic (%) (U2OS [1]; [5]): 68%
- Population Fragmented Nuclei (%) (U2OS [1]; [5]): 23%
- Population Healthy Nuclei (%) (U2OS [1]; [5]): 55%
- Population Hoechst High Intensity Objects (%) (U2OS [1]; [5]): 13%
- Population Membrane Permeable-Phenotype (%) (U2OS [1]; [5]): 39%
- Population Mitochondria Different-Phenotype (%) (U2OS [1]; [5]): 96%
- Population Mitotic Cells (%) (U2OS [1]; [5]): 32%
- Population Normal (%) (U2OS [1]; [5]): 86%
- Population Pyknosed Nuclei (%) (U2OS [1]; [5]): 21%
- Population Tubulin-Different-Phenotype (%) (U2OS [1]; [5]): 100%
- Total Cell Count (U2OS [1]; [5]): 129
- Population Apoptotic (%) (U2OS [1]; [6]): 83%
- Population Fragmented Nuclei (%) (U2OS [1]; [6]): 13%
- Population Healthy Nuclei (%) (U2OS [1]; [6]): 79%
- Population Hoechst High Intensity Objects (%) (U2OS [1]; [6]): 7%
- Population Membrane Permeable-Phenotype (%) (U2OS [1]; [6]): 23%
- Population Mitochondria Different-Phenotype (%) (U2OS [1]; [6]): 95%
- Population Mitotic Cells (%) (U2OS [1]; [6]): 16%
- Population Normal (%) (U2OS [1]; [6]): 92%
- Population Pyknosed Nuclei (%) (U2OS [1]; [6]): 6%
- Population Tubulin-Different-Phenotype (%) (U2OS [1]; [6]): 98%
- Total Cell Count (U2OS [1]; [6]): 66
- Population Apoptotic (%) (U2OS [1]; [7]): 36%
- Population Fragmented Nuclei (%) (U2OS [1]; [7]): 10%
- Population Healthy Nuclei (%) (U2OS [1]; [7]): 80%
- Population Hoechst High Intensity Objects (%) (U2OS [1]; [7]): 5%
- Population Membrane Permeable-Phenotype (%) (U2OS [1]; [7]): 3%
- Population Mitochondria Different-Phenotype (%) (U2OS [1]; [7]): 7%
- Population Mitotic Cells (%) (U2OS [1]; [7]): 63%
- Population Normal (%) (U2OS [1]; [7]): 94%
- Population Tubulin-Different-Phenotype (%) (U2OS [1]; [7]): 6%
- Total Cell Count (U2OS [1]; [7]): 221
- Population Apoptotic (%) (U2OS [1]; [8]): 60%
- Population Fragmented Nuclei (%) (U2OS [1]; [8]): 8%
- Population Healthy Nuclei (%) (U2OS [1]; [8]): 83%
- Population Hoechst High Intensity Objects (%) (U2OS [1]; [8]): 6%
- Population Membrane Permeable-Phenotype (%) (U2OS [1]; [8]): 5%
- Population Mitochondria Different-Phenotype (%) (U2OS [1]; [8]): 23%
- Population Mitotic Cells (%) (U2OS [1]; [8]): 40%
- Population Normal (%) (U2OS [1]; [8]): 93%
- Population Pyknosed Nuclei (%) (U2OS [1]; [8]): 8%
- Population Tubulin-Different-Phenotype (%) (U2OS [1]; [8]): 9%
- Total Cell Count (U2OS [1]; [8]): 157
- Population Apoptotic (%) (U2OS [1]; [9]): 67%
- Population Fragmented Nuclei (%) (U2OS [1]; [9]): 27%
- Population Healthy Nuclei (%) (U2OS [1]; [9]): 48%
- Population Hoechst High Intensity Objects (%) (U2OS [1]; [9]): 16%
- Population Membrane Permeable-Phenotype (%) (U2OS [1]; [9]): 55%
- Population Mitochondria Different-Phenotype (%) (U2OS [1]; [9]): 100%
- Population Mitotic Cells (%) (U2OS [1]; [9]): 32%
- Population Normal (%) (U2OS [1]; [9]): 83%
- Population Pyknosed Nuclei (%) (U2OS [1]; [9]): 24%
- Population Tubulin-Different-Phenotype (%) (U2OS [1]; [9]): 100%
- Total Cell Count (U2OS [1]; [9]): 133
- Population Apoptotic (%) (U2OS [1]; [10]): 80%
- Population Fragmented Nuclei (%) (U2OS [1]; [10]): 16%
- Population Healthy Nuclei (%) (U2OS [1]; [10]): 65%
- Population Hoechst High Intensity Objects (%) (U2OS [1]; [10]): 8%
- Population Membrane Permeable-Phenotype (%) (U2OS [1]; [10]): 50%
- Population Mitotic Cells (%) (U2OS [1]; [10]): 20%
- Population Normal (%) (U2OS [1]; [10]): 91%
- Population Pyknosed Nuclei (%) (U2OS [1]; [10]): 17%
- Total Cell Count (U2OS [1]; [10]): 66
- Population Fragmented Nuclei (%) (U2OS [1]; [11]): 12%
- Population Healthy Nuclei (%) (U2OS [1]; [11]): 82%
- Population Hoechst High Intensity Objects (%) (U2OS [1]; [11]): 4%
- Population Membrane Permeable-Phenotype (%) (U2OS [1]; [11]): 4%
- Population Mitochondria Different-Phenotype (%) (U2OS [1]; [11]): 14%
- Population Normal (%) (U2OS [1]; [11]): 95%
- Population Pyknosed Nuclei (%) (U2OS [1]; [11]): 5%
- Population Tubulin-Different-Phenotype (%) (U2OS [1]; [11]): 7%
- Total Cell Count (U2OS [1]; [11]): 219
- Population Apoptotic (%) (U2OS [1]; [12]): 60%
- Population Fragmented Nuclei (%) (U2OS [1]; [12]): 4%
- Population Healthy Nuclei (%) (U2OS [1]; [12]): 84%
- Population Hoechst High Intensity Objects (%) (U2OS [1]; [12]): 5%
- Population Membrane Permeable-Phenotype (%) (U2OS [1]; [12]): 6%
- Population Mitochondria Different-Phenotype (%) (U2OS [1]; [12]): 25%
- Population Mitotic Cells (%) (U2OS [1]; [12]): 40%
- Population Normal (%) (U2OS [1]; [12]): 94%
- Population Pyknosed Nuclei (%) (U2OS [1]; [12]): 11%
- Population Tubulin-Different-Phenotype (%) (U2OS [1]; [12]): 10%
- Total Cell Count (U2OS [1]; [12]): 168
- Population Apoptotic (%) (U2OS [1]; [13]): 77%
- Population Fragmented Nuclei (%) (U2OS [1]; [13]): 33%
- Population Healthy Nuclei (%) (U2OS [1]; [13]): 17%
- Population Hoechst High Intensity Objects (%) (U2OS [1]; [13]): 23%
- Population Membrane Permeable-Phenotype (%) (U2OS [1]; [13]): 64%
- Population Mitochondria Different-Phenotype (%) (U2OS [1]; [13]): 94%
- Population Mitotic Cells (%) (U2OS [1]; [13]): 22%
- Population Normal (%) (U2OS [1]; [13]): 76%
- Population Pyknosed Nuclei (%) (U2OS [1]; [13]): 49%
- Population Tubulin-Different-Phenotype (%) (U2OS [1]; [13]): 100%
- Total Cell Count (U2OS [1]; [13]): 189
- Population Apoptotic (%) (U2OS [1]; [14]): 100%
- Population Fragmented Nuclei (%) (U2OS [1]; [14]): 16%
- Population Healthy Nuclei (%) (U2OS [1]; [14]): 62%
- Population Hoechst High Intensity Objects (%) (U2OS [1]; [14]): 18%
- Population Membrane Permeable-Phenotype (%) (U2OS [1]; [14]): 58%
- Population Mitochondria Different-Phenotype (%) (U2OS [1]; [14]): 87%
- Population Mitotic Cells (%) (U2OS [1]; [14]): 0%
- Population Normal (%) (U2OS [1]; [14]): 81%
- Population Pyknosed Nuclei (%) (U2OS [1]; [14]): 20%
- Population Tubulin-Different-Phenotype (%) (U2OS [1]; [14]): 93%
- Total Cell Count (U2OS [1]; [14]): 94
- Growth Rate (U2OS [2]; [15]): 0
- Growth Rate (U2OS [2]; [16]): 0
- Growth Rate (U2OS [2]; [17]): 0
- Growth Rate (U2OS [2]; [18]): 0
- Growth Rate (HEK-293T; [15]): 0
- Growth Rate (HEK-293T; [16]): 0
- Growth Rate (HEK-293T; [17]): 0
- Growth Rate (HEK-293T; [18]): 0
- Growth Rate (Fibroblast; 0 h, replicate number 1, timepoint 0 hours): 0
- Growth Rate (Fibroblast; [15]): 0
- Growth Rate (Fibroblast; [16]): 0
- Growth Rate (Fibroblast; [17]): 0
- Growth Rate (Fibroblast; [18]): 0
